In ChEMBL document CHEMBL1153507, “Synthesis, DNA intercalation and 3D QSAR analysis of cis-2,4,5-trisubstituted-1,3-dithiolanes as a novel class of antitumor agents” (2009):
Activity calls are given as the source filed them. The rule behind the calls is not given here.

Tests used:
[1] = tested on: Calf thymus DNA; assay: Binding affinity to calf thymus DNA assessed as hyperchromic effect by UV-vis spectrophotometry; conditions: Bos taurus
[2] = tested on: CCRF S-180; assay: Antitumor activity against mouse S180 cells implanted in ICR mouse assessed as tumor weight at 44.64 umol/kg/day, ip administered for 7 consecutive days after 24 hrs of tumor implantation measured after 24 hrs post dose; assay type: functional
In short: (§1)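 Male ICR mice aged 10–12 weeks, housed at 21 °C on a natural light cycle, carried S180 tumors. 24 h after implantation they were randomized into groups of 10. Daily ip dosing in 0.2 ml normal saline for 7 days: test agents 44.64 µmol/kg/day, cytarabine 89.28 µmol/kg/day, saline as negative control. Mice were killed 24 h after the last dose and tumors weighed. Inhibition = (control − treated)/control tumor weight. Mean ± SD.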

[3] = tested on: Calf thymus DNA; assay: Binding affinity to calf thymus DNA by circular diachromic assay; assay type: nucleic-acid assay; conditions: Bos taurus
[4] = tested on: Calf thymus DNA; assay: Binding affinity to calf thymus DNA by spectroscopy; assay type: nucleic-acid assay; conditions: Bos taurus
In short: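 UV-vis titration of calf thymus DNA (10 µM final) in PBS, pH 7.4. Compound from a 10 mM PBS stock was added in sequential aliquots to final 4–40 µM, and spectra were recorded after each addition. Compounds were transparent at 200–360 nm.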

[5] = tested on: CCRF S-180; assay: Antitumor activity against mouse S180 cells xenografted in ip dosed ICR mouse assessed as inhibition of tumor weight administered for 7 consecutive days after 24 of hrs tumor implantation measured after 24 hrs post dose; assay type: functional, organism-based
In short: as §1

[6] = tested on: CCRF S-180; assay: Antitumor activity against mouse S180 cells implanted in ICR mouse assessed as tumor weight at 89.28 umol/kg/day, ip administered for 7 consecutive days after 24 hrs of tumor implantation measured after 24 hrs post dose; assay type: functional
In short: as §1

Activity [1] | Activity [3] | Activity [4] | Structure (SMILES) | Activity [2] | inhibition [5] | Activity [6]
Active | Active | Active | C[C@H](N)C(=O)OC[C@@H]1S[C@H](CC=O)S[C@@H]1COC(=O)[C@H](C)N | 1.213 g | – | –
Active | Active | Active | N[C@@H](Cc1ccc(O)cc1)C(=O)OC[C@@H]1S[C@H](CC=O)S[C@@H]1COC(=O)[C@@H](N)Cc1ccc(O)cc1 | 0.529 g | Dose-dependent effect | –
Active | Active | Active | CC[C@H](C)[C@H](N)C(=O)OC[C@@H]1S[C@H](CC=O)S[C@@H]1COC(=O)[C@@H](N)[C@@H](C)CC | 1.064 g | – | –
Active | Active | Active | NC(=O)CC[C@H](N)C(=O)OC[C@@H]1S[C@H](CC=O)S[C@@H]1COC(=O)[C@@H](N)CCC(N)=O | 1.061 g | – | –
Active | Active | Active | NCC(=O)OC[C@@H]1S[C@H](CC=O)S[C@@H]1COC(=O)CN | 0.723 g | Dose-dependent effect | –
Active | Active | Active | N[C@@H](CO)C(=O)OC[C@@H]1S[C@H](CC=O)S[C@@H]1COC(=O)[C@@H](N)CO | 1.493 g | – | –
Active | Active | Active | N[C@@H](Cc1ccccc1)C(=O)OC[C@@H]1S[C@H](CC=O)S[C@@H]1COC(=O)[C@@H](N)Cc1ccccc1 | 0.693 g | Dose-dependent effect | –
– | – | – | Nc1ccn([C@@H]2O[C@H](CO)[C@@H](O)[C@@H]2O)c(=O)n1 [CYTARABINE] | – | – | 0.582 g
Active | Active | Active | NC(=O)C[C@H](N)C(=O)OC[C@@H]1S[C@H](CC=O)S[C@@H]1COC(=O)[C@@H](N)CC(N)=O | 0.855 g | – | –
Active | Active | Active | N[C@@H](CCC(=O)O)C(=O)OC[C@@H]1S[C@H](CC=O)S[C@@H]1COC(=O)[C@@H](N)CCC(=O)O | 1.051 g | – | –
Active | Active | Active | N=C(N)NCCC[C@H](N)C(=O)OC[C@@H]1S[C@H](CC=O)S[C@@H]1COC(=O)[C@@H](N)CCCNC(=N)N | 0.778 g | – | –
Active | Active | Active | CSCC[C@H](N)C(=O)OC[C@@H]1S[C@H](CC=O)S[C@@H]1COC(=O)[C@@H](N)CCSC | 1.139 g | – | –
Active | Active | Active | C[C@@H](O)[C@H](N)C(=O)OC[C@@H]1S[C@H](CC=O)S[C@@H]1COC(=O)[C@@H](N)[C@@H](C)O | 1.087 g | – | –
Active | Active | Active | N[C@@H](Cc1c[nH]c2ccccc12)C(=O)OC[C@@H]1S[C@H](CC=O)S[C@@H]1COC(=O)[C@@H](N)Cc1c[nH]c2ccccc12 | 0.954 g | – | –
Active | Active | Active | NCCCC[C@H](N)C(=O)OC[C@@H]1S[C@H](CC=O)S[C@@H]1COC(=O)[C@@H](N)CCCCN | 0.989 g | – | –
Active | Active | Active | CC(C)[C@H](N)C(=O)OC[C@@H]1S[C@H](CC=O)S[C@@H]1COC(=O)[C@@H](N)C(C)C (mixture of isomers) | 1.114 g | – | –
Active | Active | Active | O=CC[C@H]1S[C@@H](COC(=O)[C@@H]2CCCN2)[C@@H](COC(=O)[C@@H]2CCCN2)S1 | 1.446 g | – | –
Active | Active | Active | N[C@@H](Cc1c[nH]cn1)C(=O)OC[C@@H]1S[C@H](CC=O)S[C@@H]1COC(=O)[C@@H](N)Cc1c[nH]cn1 | 1.076 g | – | –
Active | Active | Active | CC(C)C[C@H](N)C(=O)OC[C@@H]1S[C@H](CC=O)S[C@@H]1COC(=O)[C@@H](N)CC(C)C | 1.296 g | – | –
